These results are taken from ChEMBL document CHEMBL4513216, “Probing the Open Global Health Chemical Diversity Library for Multistage-Active Starting Points for Next-Generation Antimalarials” (ACS Infect Dis, 2020).

The nature of the data set: Toxicity liver stage against HepG2, at 10uM. Type of data set: cell-based. The conditions noted are these: human, HepG2-A16-CD81EGFP cells; read-out: INHIBITION
The arrangement: test concentration 10 uM, cell line HepG2-A16-CD81EGFP. The method in brief:
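Uninfected HepG2-A16-CD81EGFP cells, 3 × 10^3 per well, 1536-well, plated on prespotted compound at 10 μM final, parasite-free screening media added to match infected plates; puromycin 10 μM positive, DMSO 0.5% negative; run in parallel with 48 h PbLuc assay at 37 °C, 5% CO2; viability by CellTiter-Glo luminescence, normalized to controls.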
Consider `COC(=O)c1ccc2ccn(CC3CCNC3)c(=O)c2c1` (stereo not drawn), for which the cytotoxicity at 10 µM was -28%.
With `O=C(c1cccnc1N1CCCCC1)N1CCCC(n2ccnc2)C1` (stereo not drawn), the cytotoxicity at 10 µM was -14.4%.
With `COCCc1nnc(NC(=O)Cc2ccccc2Cl)o1` the figure was -6.95%; with `COc1ccc2nnc(CCCC(=O)NCCc3ccccc3)n2n1`, -5.11%; with `Cn1cc(NC(=O)Nc2ccc3c(c2)OCO3)cn1`, -0.37%.
With `CC(C)c1nc(CN2CCOC(CNc3cccnn3)C2)cs1` (stereo not drawn) the figure was -2.93%; with `CSc1ccc(OCCN2CCNC(=O)C2C)cc1` (stereo not drawn), 8.57%; with `CC1c2ncc(CNC(=O)C3CC3)n2CCN1Cc1cnn(C)c1` (stereo not drawn), -20.2%.
With `Fc1cc(Oc2ccc(C(F)(F)F)cn2)cc(F)c1CN1CCCC1` the figure was 24%; with `OC1CCCN(CCNc2ncc(Cl)cc2F)C1` (stereo not drawn), 8.81%.
With `CNC(=O)CN(C)C1CCN(c2ccc(Cl)cc2)CC1`, the cytotoxicity at 10 µM is -1.15%.
With `CC(NC(=O)NCc1ccc(Cl)cc1)c1ccccn1` (stereo not drawn) the figure was 3.42%.
In the case of `NC(=O)COc1cccc(C(=O)N2CCCC(n3cccn3)C2)c1` (stereo not drawn), the cytotoxicity at 10 µM is -4.86%.
In the case of `CC(C)n1nccc1CN1Cc2nccn2CC1c1ccccc1` (stereo not drawn), the cytotoxicity at 10 µM came to 5.38%.
With `Cc1noc(C)c1C(=O)N1CCCC(c2nccn2Cc2cscn2)C1` (stereo not drawn) the figure was 2.11%.
As to `CC(C)CCN1CCN(C(=O)c2ccc(=O)[nH]n2)CC1`, the cytotoxicity at 10 µM is -6.96%.
With `CN1CCCN(C(=O)c2ccn3ccnc3c2)CC1` the figure was -2.38%; with `COCCN1C(=O)C[C@H]2[C@H]1CCN2C(=O)c1ccc[nH]1`, 5.89%; with `CC(C)NC(=O)N1CCCn2cnc(CN3CCCC3=O)c2C1`, 17.4%.
With `CCn1c2c(ccc1=O)CC(NCc1cnn(C)c1)CC2` (stereo not drawn) the figure was -102%.
Regarding `O=c1cc(N2CCNCC2)cnn1CCc1ccc(F)cc1`, the cytotoxicity at 10 µM was -8.76%.
As to `COCC(=O)N[C@H](C(=O)NC(C)c1cc(C)ccc1C)C(C)C` (stereo partly drawn), the cytotoxicity at 10 µM is 0.341%.
With `CCCC(O)CN1CC(C)(C)CN(C(=O)c2ccccc2)CC1=O` (stereo not drawn) the figure was -0.295%; with `CSc1cccc(NC(=O)N2CCC3(CCC(=O)N(C4CC4)C3)CC2)c1`, 9.27%; with `Cc1cccn2c(=O)cc(CN3CCCC3Cn3cncn3)nc12` (stereo not drawn), 0.714%.
Consider `O=C(Nc1ccc(F)cc1)C1CNCCN1C(=O)CSc1ccncc1` (stereo not drawn), for which the cytotoxicity at 10 µM is -0.316%.
As for `COc1cccc([C@H]2CN(C(=O)c3ccccc3)[C@@H]3CCCN[C@H]23)c1`, the cytotoxicity at 10 µM is -25.9%.
`c1coc(-c2noc(CN3CCc4cncnc4C3)n2)c1`: the cytotoxicity at 10 µM was -9.39%.
With `Cc1nc(CN2Cc3nccn3CC(COCC3CC3)C2)cs1` (stereo not drawn) the figure was 11.3%.
With `CCc1cnc(N2C[C@H]3CN(Cc4csc(C)n4)C(=O)[C@H]3C2)nc1` the figure was 9.43%.
Turning to `O=C(CCN1CCCO1)N1CCCC(CO)(CCCc2ccccc2)C1` (stereo not drawn), the cytotoxicity at 10 µM worked out at 2.76%.
With `CSCC[C@@H]1CN2CCC[C@H]2CN1Cc1cn(C)nc1C`, the cytotoxicity at 10 µM is -11.3%.
With `CC(=O)Nc1nc(C2CCN(C(=O)c3cccnc3)CC2)cs1` the figure was -2.47%; with `COCCN(Cc1ccc(F)cc1Cl)C(=O)c1cc(C)no1`, 8.75%.
With `CCOc1ccc(C(=O)Nc2c(C)nc3scc(C)n3c2=O)cc1` the figure was -5.58%; with `COc1ncccc1NC(=O)C1CCOCC1`, -29.8%; with `O=C(c1ccccc1-c1nnn[nH]1)N1CCOC(C(F)(F)F)C1` (stereo not drawn), -1.67%.
`Cc1cnn(CCNCc2nccn2Cc2ccccc2)c1`: the cytotoxicity at 10 µM was found to be 5.91%.
For `CNC(=O)C1(N2CCC[C@H]2C(=O)NC2CCOCC2)CCOCC1`, the cytotoxicity at 10 µM is 0.705%.
On to `Cc1cccc2c1nc(CCO)n2-c1ccc(C(=O)N2CCCC2)o1`, for which the cytotoxicity at 10 µM was found to be 7.39%.
`O[C@@H]1C[C@@H](c2nc(-c3ccc(F)cc3)no2)N(C2CCOCC2)C1`: the cytotoxicity at 10 µM came out at 4.51%.
`CCc1nc(CN2CCCN(c3nn4cc(C)nc4s3)CC2)no1`: the cytotoxicity at 10 µM is -14.7%.
With `Cc1nc(Nc2cnccn2)cc(C2CN(C(C)C)C2)n1` the figure was -27.1%.
Consider `CN(C)S(=O)(=O)N1CCOCC1CC(=O)NCCOc1ccccc1` (stereo not drawn), for which the cytotoxicity at 10 µM worked out at 2.38%.
Take `Cc1nc(C(=O)N2CCCC2c2c(C)nn(C)c2C)cs1` (stereo not drawn): the cytotoxicity at 10 µM was -15.8%.
With `NC(=O)CNC1(c2ccc(Cl)cc2)CCCC1` the figure was 13%; with `COc1cc(NC(=O)N(C)CC2CC2)ncn1`, 7.09%; with `N#CC1(NC(=O)CN2CCc3c(ncn3C3CC3)C2)CCCC1`, 12.1%.
Consider `CCNc1ncnc2c1CN(C1CCCNCC1)C(=O)CN2C` (stereo not drawn), for which the cytotoxicity at 10 µM turned out to be 5.5%.
With `c1ccc(CN2CCN3C[C@H](Oc4cncnc4)C[C@H]3C2)nc1`, the cytotoxicity at 10 µM was -99.8%.
With `O=C(Nc1cnccn1)[C@@H]1COC[C@H]2CN(C3CCC3)C[C@H]21`, the cytotoxicity at 10 µM is 14.7%.
With `CN1Cc2ccccc2N(CC(O)C(F)(F)F)CCC1=O` (stereo not drawn) the figure was 0.905%; with `COCc1nc(NCC2CCS(=O)(=O)C2)c2cnn(C)c2n1` (stereo not drawn), -5.97%; with `COc1cccc(COCC(O)CN2CC(n3cccn3)C2)c1` (stereo not drawn), -8.52%.
With `Cc1cccc(C(C)(C)NC(=O)CCS(C)(=O)=O)c1` the figure was 2.41%; with `CCCNC(=O)C(C)Nc1ccn(Cc2ccccn2)n1` (stereo not drawn), -5.95%; with `Cc1cc(C)cc(CNCCS(=O)(=O)N2CCOCC2)c1`, 1.05%.
With `COCCn1cnnc1CCNc1cc(C)nc2ccnn12` the figure was -1.42%; with `Cc1ccccc1CN1CCC(CNC(=O)Cn2cncn2)CC1`, 3.83%.
With `O=S(=O)(NCc1cccnc1OC1CCCC1)N1CCCCC1`, the cytotoxicity at 10 µM was -3.82%.
With `Cc1nc2scc(C)n2c1CNc1ccc(C(=O)O)cc1` the figure was 7.05%; with `COc1ccc(-n2cc3[nH]c(=O)[nH]n3c2=O)cc1`, -0.106%; with `CCC(=O)Nc1ccc(N2CCC(OC)CC2)c(C(F)(F)F)c1`, 5.72%.
With `Cc1ccccc1C1(CNc2nnc(C)c(C)c2C#N)CCOCC1` the figure was -2.1%.
With `CN1CCCC(Cc2cc(N(C)C)ncn2)C1` (stereo not drawn) the figure was 11.1%; with `CN1C2(CCN(Cc3ccc(F)cc3)C2)c2ccccc2S1(=O)=O` (stereo not drawn), 13.5%; with `COCCN1CCC(CN(CC2CCCO2)C(=O)Cn2cccn2)CC1` (stereo not drawn), -3.79%.
As to `CN(C)c1ncccc1CNC(=O)NCc1ccco1`, the cytotoxicity at 10 µM is -3.26%.
On to `COCCNC(=O)Nc1ccc(-n2cncn2)c(C(F)(F)F)c1`, for which the cytotoxicity at 10 µM was -5.92%.
For `CC(C)c1cccc(-n2cc(O)c(C(=O)NCCC(=O)N(C)C)n2)c1`, the cytotoxicity at 10 µM is -2.53%.
With `Cc1cc(-c2cccc3c2CCNC3)cnc1-n1cnnc1` the figure was -0.972%; with `CC(C)C(=O)N1CCC(NCc2c(C(C)C)nn(C)c2N(C)C)CC1`, 5.21%.
With `CN1CCC(N(CCc2ccccc2)C(=O)c2cc[nH]c2)CC1` the figure was -1.14%.
Take `CC(C)c1cc(O)nc(C2CCCN2C(=O)C2CC2)n1` (stereo not drawn): the cytotoxicity at 10 µM was -25.1%.
Turning to `Cc1nc2sccn2c1C(=O)N1CCc2c(nc(N(C)C)[nH]c2=O)C1`, the cytotoxicity at 10 µM is 5.06%.
With `Cc1cc(C)n(CCCN(C)Cc2cn[nH]c2-c2ccc(F)cc2)n1` the figure was 2.09%.
`Cc1ccsc1CN(CCN(C)C)Cc1ccccn1`: the cytotoxicity at 10 µM is -16.1%.
As to `O=C(c1ccccn1)N(CCO)Cc1cc(Br)ccc1F`, the cytotoxicity at 10 µM was found to be 9.91%.
With `CC(C)(C)c1cnc(CN2CCC(NC(=O)Nc3ccccc3)CC2)o1` the figure was -12.3%; with `Cc1cccc(C(=O)Nc2c(C(N)=O)n[nH]c2C)c1C`, -1.49%.
With `O=C(CCN1CCCCO1)NC1CCCN(CC2CCCCC2)C1` (stereo not drawn), the cytotoxicity at 10 µM was 4.21%.
With `Cc1cc(C(=O)N2CCc3ncc(CN4CCCCC4)n3CC2)no1` the figure was -100%; with `Cc1cc(C)c(CNC(=O)NC2CCN(C(=O)C(C)C)CC2)c(C)c1`, 9.46%.
With `CC(C)NC(=O)CN1CCCNCC1` the figure was -0.616%.
With `Cc1nc(CN2CCc3ncnc(-c4ccccc4)c3CC2)cs1` the figure was -81.1%; with `Cc1ccc(S(=O)(=O)NCCNC(=O)c2ccoc2)cc1F`, -5.69%.
Regarding `CCc1cc(NCCCNS(C)(=O)=O)nc(-c2ccccn2)n1`, the cytotoxicity at 10 µM was determined as 1.8%.
With `CN(Cc1ccc(N(C)C)cc1)C(=O)c1cc2c([nH]c1=O)CCCC2=O` the figure was -3.34%; with `CCn1cc(NC(=O)N2CCN(CCSc3ccccc3)CC2)cn1`, -0.095%.
With `O=C1C[C@@H]2CC[C@H](CN1)N2C1CSCCSC1` the figure was -2.26%.
As for `O=C(CSC1CCc2ccccc2NC1=O)NCCc1ccc(O)cc1` (stereo not drawn), the cytotoxicity at 10 µM is -4.25%.
With `CC(C)c1nc(C2CCCN(C(=O)CCn3ccnc3)C2)no1` (stereo not drawn) the figure was -10.8%; with `CC[C@@H]1N(Cc2cc(OC)cc(OC)c2)CCC[C@]12CCC(=O)N2C`, 11.8%; with `CCOCCNC(=O)c1ccc(OC)cc1I`, 6.53%.
With `Cc1cc(CN2CCN(S(C)(=O)=O)CC(C(=O)N(C)C)C2)no1` (stereo not drawn) the figure was -9.74%.
With `O=C(NCCN1CCCC(CO)C1)c1ccc2sccc2c1` (stereo not drawn) the figure was -5.35%; with `CNC(=O)c1cccc(CNC(=O)C2CC(=O)N(CCN(C)C)C2)c1` (stereo not drawn), 1.01%; with `COCCCN1CCC(N(Cc2noc(C)n2)C(C)=O)C1` (stereo not drawn), -4.22%.
